ChEMBL document CHEMBL3351346, “Design, synthesis, structure-function relationship, bioconversion, and pharmacokinetic evaluation of ertapenem prodrugs” (J Med Chem, 2014)

What was measured:
Canis familiaris [1] = test: Oral bioavailability in fasted Beagle dog assessed as ertapenem level at 10 mg/kg dosed through intraduodenal route by LC-MS/MS method; format: ADME, organism-based, Canis lupus familiaris; conditions: in vivo
Summary of the method: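 After intraduodenal dosing, plasma over 8 h was analysed by LC-MS/MS. Bioavailability was calculated as dose-normalized AUC of ertapenem formed from the prodrug divided by dose-normalized AUC of ertapenem dosed iv. Vehicle was 30% Captisol or 0.5% methylcellulose.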

Canis familiaris [2] = test: Oral bioavailability in fasted Beagle dog assessed as assessed as ertapenem and monoetser metabolites level at 10 mg/kg dosed through intraduodenal route by LC-MS/MS method; format: ADME, organism-based, Canis lupus familiaris; conditions: in vivo
Summary of the method: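 Total absorption followed intraduodenal dosing with LC-MS/MS of plasma over 8 h. It was calculated as the combined dose-normalized AUC of circulating parent prodrug, ertapenem and two monoesters, divided by dose-normalized AUC of ertapenem given iv. Vehicle was 30% Captisol or 0.5% methylcellulose.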

Canis familiaris [3] = test: AUC (0 to 8 hrs) in fasted Beagle dog assessed as ertapenem level at 10 mg/kg dosed through intraduodenal route by LC-MS/MS method; format: ADME, organism-based, Canis lupus familiaris, Plasma; set-up: time < 8 hr, dose 10 mg/kg, route intraduodenal; conditions: in vivo, other
Summary of the method: (§1)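 Prodrugs were given intraduodenally to bypass stomach acid. Plasma was sampled at intervals over 8 h, and parent prodrug, the two monoester metabolites and ertapenem were quantified by LC-MS/MS. The lower limit of quantitation was 5 nM. AUC(0–8) was used, and it differed from AUC(0–∞) by ±20%. Vehicles were 30% Captisol or 0.5% methylcellulose, as solution or suspension depending on compound.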

[4] = Stability in pH 6.5 simulated gastrointestinal fluid assessed as compound remaining at 50 uM after 3 hrs by LC-MS/MS method; format: ADME; conditions: read-out: Stability
Summary of the method: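 Compounds at 50 μM were incubated in fasted-state simulated intestinal fluid (FaSSIF, pH 6.5) for over 3 h. Percent remaining was determined by LC-MS/MS.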

[5] = Stability in pH 7.4 phosphate buffer assessed as compound remaining at 50 uM after 3 hrs by LC-MS/MS method; format: physicochemical; conditions: read-out: Stability
[6] = Stability in human plasma assessed as compound remaining at 50 uM at 37 degC after 60 mins by LC-MS/MS method; format: ADME, cell-free; conditions: read-out: Stability
Summary of the method: (§2)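 Prodrugs were incubated in rat or human plasma for 60 min. Disappearance of prodrug and concomitant appearance of ertapenem were followed by LC-MS/MS, and in selected cases monoesters from partial hydrolysis were also monitored. Ertapenem itself was incubated the same way as a control.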

Canis familiaris [7] = test: AUC (0 to 8 hrs) in fasted Beagle dog at 10 mg/kg dosed through intraduodenal route by LC-MS/MS method; format: ADME, organism-based, Canis lupus familiaris, Plasma; set-up: time < 8 hr, dose 10 mg/kg, route intraduodenal; conditions: in vivo, other, 8 h; summary of the method: as §1
[8] = Stability in pH 2.0 simulated gastric fluid assessed as compound degradation to beta-lactam ring open products at 1 uM after 60 mins by LC-MS/MS method; format: ADME; conditions: read-out: Drug degradation
Summary of the method: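 Incubation was in simulated gastric fluid (SGF, pH 2.0) for 60 min, with loss to the β-lactam ring-opened product measured by LC-MS/MS.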

Canis familiaris [9] = test: AUC (0 to 8 hrs) in fasted Beagle dog assessed as 8-OH, benzoate ester level at 10 mg/kg dosed through intraduodenal route by LC-MS/MS method; format: ADME, organism-based, Canis lupus familiaris, Plasma; set-up: time < 8 hr, dose 10 mg/kg, route intraduodenal; conditions: in vivo, other; summary of the method: as §1
[10] = Stability in rat plasma assessed as compound remaining at 50 uM at 37 degC after 60 mins by LC-MS/MS method; format: ADME, cell-free; conditions: read-out: Stability; summary of the method: as §2
Canis familiaris [11] = test: AUC (0 to 8 hrs) in fasted Beagle dog assessed as 8-OH, C-3 ester level at 10 mg/kg dosed through intraduodenal route by LC-MS/MS method; format: ADME, organism-based, Canis lupus familiaris, Plasma; set-up: time < 8 hr, dose 10 mg/kg, route intraduodenal; conditions: in vivo, other; summary of the method: as §1

SMILES | F (Canis familiaris [1]) [%] | F (Canis familiaris [2]) [%] | AUC (Canis familiaris [3]) [µM·h] | remaining at 3 h, 50 µM [4] [%] | remaining at 3 h, 50 µM [5] [%] | remaining at 1 h, 50 µM [6] [%] | AUC (Canis familiaris [7]) [µM·h] | degraded at 1 h, 1 µM [8] [%] | AUC (Canis familiaris [9]) [µM·h] | remaining at 1 h, 50 µM [10] [%] | AUC (Canis familiaris [11]) [µM·h] | AUC (Canis familiaris [7]; BLD = below limit of detection) | AUC (Canis familiaris [11]; BLD = below limit of detection)
C[C@@H](O)[C@H]1C(=O)N2C3=C(S[C@@H]4CN[C@@H](C4)C(=O)Nc4cccc(c4)C(=O)OCCCOC3=O)[C@H](C)[C@H]12 | 0.5 | 0.7 | 0.4 | > 95 | > 95 | 34 | 0.1 | > 25 | – | – | – | – | –
CCOC(=O)C1=C(S[C@@H]2CN[C@H](C(=O)Nc3cccc(C(=O)OCC)c3)C2)[C@H](C)[C@@H]2[C@@H]([C@@H](C)OC(=O)CC)C(=O)N12 | 12.6 | 20.2 | 9.1 | > 95 | > 95 | 22 | – | > 25 | 1.6 | 0 | 1.3 | BLD | –
CCOC(=O)C1=C(S[C@H]2C[C@@H](C(=O)Nc3cccc(C(=O)OCC)c3)N(C(=O)OCc3oc(=O)oc3C)C2)[C@H](C)[C@@H]2[C@@H]([C@@H](C)O)C(=O)N12 | 6.4 | 14.4 | 3.4 | > 95 | > 95 | 9 | – | > 25 | 3.1 | 0 | 0.7 | BLD | –
CCOC(=O)C1=C(S[C@H]2C[C@@H](C(=O)Nc3cccc(C(=O)OCC)c3)N(Cc3oc(=O)oc3C)C2)[C@H](C)[C@@H]2[C@@H]([C@@H](C)O)C(=O)N12 | – | – | – | > 95 | > 95 | 19 | – | > 25 | – | 0 | – | – | –
CCOC(=O)C1=C(S[C@@H]2CN[C@H](C(=O)Nc3cccc(C(=O)OCC)c3)C2)[C@H](C)[C@@H]2[C@@H]([C@@H](C)OC(=O)[C@@H](N)C(C)C)C(=O)N12 | 9.7 | 14.9 | 6.5 | > 95 | > 95 | 38 | – | > 25 | 1 | 0 | 0.9 | BLD | –
C[C@@H](O)[C@H]1C(=O)N2C3=C(S[C@@H]4CN[C@@H](C4)C(=O)Nc4cccc(c4)C(=O)OC/C=C\COC3=O)[C@H](C)[C@H]12 | – | – | – | > 95 | > 95 | 21 | – | > 25 | – | 0 | – | – | –
CC(OC(=O)C1=C(S[C@@H]2CN[C@H](C(=O)Nc3cccc(C(=O)OC(C)OC(=O)C(C)(C)C)c3)C2)[C@H](C)[C@@H]2[C@@H]([C@@H](C)O)C(=O)N12)OC(=O)C(C)(C)C (stereo not given in full) | – | – | – | > 95 | > 95 | 46 | – | > 25 | – | 2 | – | – | –
CCC(=O)OCOC(=O)C1=C(S[C@@H]2CN[C@H](C(=O)Nc3cccc(C(=O)OCOC(=O)CC)c3)C2)[C@H](C)[C@@H]2[C@@H]([C@@H](C)O)C(=O)N12 | 2.9 | 2.9 | 1.6 | > 95 | > 95 | 0 | – | > 25 | – | 0 | – | BLD | BLD
C[C@@H](O)[C@H]1C(=O)N2C3=C(S[C@@H]4CN[C@@H](C4)C(=O)Nc4cccc(c4)C(=O)OCc4oc(=O)oc4COC3=O)[C@H](C)[C@H]12 | 1 | 1 | 0.7 | > 95 | > 95 | 0 | – | > 25 | – | 0 | – | BLD | –
CC(=O)OCOC(=O)C1=C(S[C@@H]2CN[C@H](C(=O)Nc3cccc(C(=O)OCOC(C)=O)c3)C2)[C@H](C)[C@@H]2[C@@H]([C@@H](C)O)C(=O)N12 | – | – | – | > 95 | > 95 | 0 | – | > 25 | – | 0 | – | – | –
Cc1oc(=O)oc1COC(=O)N1C[C@@H]2C[C@H]1C(=O)Nc1cccc(c1)C(=O)OC/C=C\COC(=O)C1=C(S2)[C@H](C)[C@@H]2[C@@H]([C@@H](C)O)C(=O)N12 | – | – | – | > 95 | > 95 | 20 | – | > 25 | – | 0 | – | – | –
C[C@@H](O)[C@H]1C(=O)N2C(C(=O)OCOC(=O)C3CCCCC3)=C(S[C@@H]3CN[C@H](C(=O)Nc4cccc(C(=O)OCOC(=O)C5CCCCC5)c4)C3)[C@H](C)[C@H]12 | – | – | – | > 95 | > 95 | 60 | – | > 25 | – | 10 | – | – | –
C[C@@H](O)[C@H]1C(=O)N2C3=C(S[C@@H]4CN[C@@H](C4)C(=O)Nc4cccc(c4)C(=O)OCCCCOC3=O)[C@H](C)[C@H]12 | – | – | – | > 95 | > 95 | 4 | – | > 25 | – | 0 | – | – | –
C[C@@H](O)[C@H]1C(=O)N2C3=C(S[C@@H]4CN[C@@H](C4)C(=O)Nc4cccc(c4)C(=O)OCOCOC3=O)[C@H](C)[C@H]12 | – | – | – | > 95 | > 95 | 60 | – | > 25 | – | 0 | – | – | –
C[C@@H](O)[C@H]1C(=O)N2C(C(=O)OCOC(=O)OC(C)(C)C)=C(S[C@@H]3CN[C@H](C(=O)Nc4cccc(C(=O)O)c4)C3)[C@H](C)[C@H]12 | – | – | – | > 95 | > 95 | 40 | – | > 25 | – | 0 | – | – | –
COC(=O)OCOC(=O)C1=C(S[C@@H]2CN[C@H](C(=O)Nc3cccc(C(=O)OCOC(=O)OC)c3)C2)[C@H](C)[C@@H]2[C@@H]([C@@H](C)O)C(=O)N12 | – | – | – | > 95 | > 95 | 0 | – | > 25 | – | 0 | – | – | –
